TPT1 inhibitor: Candida albicans TPT1 enzyme inhibitors, primary screen, biochemical, fluorescence polarization; tRNA 2'-phosphotransferase TPT1 (Candida albicans SC5314); recombinant caTPT1, FP RNA substrate dephosphorylation; inhibition, % at 5 µM; hit rate 0.81% among 300,000;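 active = inhibition above the mean of all tested compounds plus 3 SD, set per screening campaign, cut at about 24% in these data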
ATG4B inhibitor: ATG4B protease inhibitors, primary screen, biochemical, fluorescence, uHTS. hit rate 0.51% among 340,000. inhibition, % at 8.33 µM. AID 504462, 2011. ATG4B cleavage of LC3-PLA2, NBD-HPC fluorescence, 1 h
HNF4A DNA FP: change in binding of human HNF4A to DNA, primary screen, biochemical, fluorescence polarization, FITC-DNA; Hepatocyte nuclear factor 4-alpha (Homo sapiens), P41235; activity change, % at 10 µM; AID 1224865, 2016; hit rate 0.3% among 360,000; 1 h; in the data active = activity change above about 30%, passing the limit was not always enough
Target sequence (P41235 whole entry, looked up): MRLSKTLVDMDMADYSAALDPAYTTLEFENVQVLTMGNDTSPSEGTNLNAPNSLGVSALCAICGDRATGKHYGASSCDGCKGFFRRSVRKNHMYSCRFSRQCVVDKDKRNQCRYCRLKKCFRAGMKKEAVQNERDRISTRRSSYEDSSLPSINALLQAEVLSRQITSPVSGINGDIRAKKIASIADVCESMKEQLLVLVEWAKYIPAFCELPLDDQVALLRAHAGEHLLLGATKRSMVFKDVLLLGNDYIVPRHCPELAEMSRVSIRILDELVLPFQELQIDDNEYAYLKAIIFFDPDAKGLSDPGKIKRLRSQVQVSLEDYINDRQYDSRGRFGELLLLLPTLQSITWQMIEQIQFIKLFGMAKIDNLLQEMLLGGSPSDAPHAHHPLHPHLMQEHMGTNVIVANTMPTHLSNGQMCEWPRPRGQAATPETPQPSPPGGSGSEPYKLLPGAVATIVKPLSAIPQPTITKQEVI
CSN deneddyl inh: inhibitors of CSN-mediated cullin deneddylation, primary screen, biochemical, fluorescence polarization, uHTS | hit rate 0.38% among 360,000 | inhibition, % at 12.5 µM | Purified CSN, SCF-Nedd8-OG deneddylation;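 active = pattern-corrected inhibition above about 35%, with an unprinted fluorescence ratio check between 0.5 and 1.5, limit read from the data, passing the limit was not always enough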
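Assay system: HEK293T-derived human Csn5 enzyme; quantity: 0.24 nM enzyme; medium: Tris/NaCl/DTT buffer, pH 7.5; also added: substrate SCFSkp2-Nedd8OG, 10 nM; doses: 12.5 µM compound; schedule: 90 min reaction at room temperature; signal: FP; read-out: % inhibition of substrate cleavage by Csn5; benchmarks: substrate-only high control, full reaction low control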
Rpn11 block: Rpn11 (PSMD14) deubiquitinase inhibitors, primary screen, biochemical, fluorescence polarization, uHTS; human 26S proteasome, Ub4-pepOG fluorescence polarization; 20S core pre-blocked with epoxomicin; inhibition, % at 20 µM; AID 588493, 2011; 26S proteasome non-ATPase regulatory subunit 14 (Homo sapiens), O00487; hit rate 0.59% among 360,000;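 active = inhibition at 20 µM, scaled to each plate's controls, above about 33%, limit read from the data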
SENP1 FRET inh: human SENP1 catalytic domain inhibitors, primary screen, biochemical, FRET, uHTS; hit rate 0.21% among 360,000; inhibition, % at 10 µM; recombinant SENP1 catalytic domain, CyPet-SUMO1-YPet FRET cleavage;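 active = inhibition at least 30% at 10 µM, raw YFP signal under a set limit, fluorescence ratio 0.5 to 1.5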
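Assay system – human recombinant His6-tagged SENP1 catalytic domain enzyme · Input – SENP1 enzyme, 20 pM final · Buffer or medium – Tris pH 8 buffer plus EDTA, NaCl, BME, BSA, NP40, catalase · Schedule – 50 min reaction at room temperature · Technique – FRET read of cyan and yellow fluorescence · Control set – no-enzyme wells low, DMSO-plus-enzyme wells high control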
caTPT1 confirm: Candida albicans TPT1 inhibitors, confirmation, biochemical, fluorescence polarization, triplicate; hit rate 74% among 2,400; shares compounds with TPT1 inhibitor; AID 2149, 2009; recombinant caTPT1, RNase T1 coupled; inhibition, % at 5 µM;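 active = inhibition above the primary screen limit, the mean inhibition of all tested compounds plus 3 SD, cut at about 25% in these data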
RNase T1 inh: RNase T1 inhibitors, counter-screen for TPT1 inhibitor project, biochemical, fluorescence polarization; shares compounds with TPT1 inhibitor; RNase T1 cleavage, 1536-well; inhibition, % at 5 µM; hit rate 83% among 2,400; AID 2153, 2009;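 active = inhibition above the solvent-only control well mean plus 3 SD, limit set per screening run, cut at about 23% in these data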;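 note: inhibitors block cleavage so intact labeled substrate keeps polarization high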
Rpn11 confirm: Rpn11 (PSMD14) deubiquitinase inhibitors, confirmation, biochemical, fluorescence polarization, single concentration. purified human 26S proteasome, Ub4-pepOG fluorescence polarization; proteasome pretreated with epoxomicin. hit rate 29% among 1,900. inhibition, % at 20 µM. shares compounds with Rpn11 block. AID 602318, 2012
MMP-2 counter-1: MMP-2 enzyme inhibition, confirmation, counter-screen for RPN11 inhibitor project, biochemical, fluorescence, single concentration | shares compounds with Rpn11 block | recombinant MMP-2, FRET peptide cleavage fluorescence | inhibition, % at 20 µM | hit rate 4% among 1,900 | AID 602330, 2012;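 note: human MMP-2 activated beforehand with APMA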
Thrombin FP: bovine thrombin protease inhibition, confirmation, counter-screen for Rpn11 inhibitor project, biochemical, fluorescence polarization, single concentration; inhibition, % at 20 µM; bovine thrombin cleavage of Ub4-pepOG; hit rate 13% among 1,900; shares compounds with Rpn11 block;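 active = mean inhibition at least 40% at 20 µM, or signal 3 deviations below plate average, so some actives read negative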
CSN5 deneddyl: Csn5 deneddylation inhibitors, confirmation, biochemical, fluorescence polarization, single concentration, SCF-Nedd8OG substrate; shares compounds with CSN deneddyl inh; inhibition, % at 16.6 µM; hit rate 62% among 540; Csn5 deneddylation of SCF-Nedd8OG, 90 min; in the data active = inhibition above about 50%
MMP-2 counter-2: MMP-2 protease inhibition counter-screen, confirmation, counter-screen for CSN deneddylation inhibitor project, biochemical, fluorescence, single concentration; shares compounds with CSN deneddyl inh; recombinant MMP-2, FRET substrate fluorescence, 60 min; inhibition, % at 16.6 µM; hit rate 33% among 540;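 active = corrected plate-normalized z-score of 5 or more, or -5 or less, or inhibition of 15% or more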
Thrombin cntr: thrombin (bovine) inhibition, counter-screen for CSN hits; AID 720656; shares compounds with CSN deneddyl inh; hit rate 49% among 540; bovine thrombin cleavage of Ub4-pepOG, fluorescence polarization; inhibition, % at 16.6 µM;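 active = inhibition at or above a set limit, with a fluorescence interference ratio between 0.5 and a set maximum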
Numbers stand for hits; 0 = inactive; - = no result shown. A selection: hits, their analogues and other compounds. The true share with any hit is near 2%. Cut-off read from the data, not from the text of the source, unless noted: active = inhibition above about 40%; inactive = the rest.

SMILES	TPT1 inhibitor	ATG4B inhibitor	HNF4A DNA FP	CSN deneddyl inh	Rpn11 block	SENP1 FRET inh	caTPT1 confirm	RNase T1 inh	CSN5 deneddyl	MMP-2 counter-2	Thrombin cntr	others
COc1cc(/C=C2\SC(=S)N(NC(=O)c3ccccc3O)C2=O)ccc1O	30.8	0	41.2	50.2	-	58.9	34.2	46.9	58.0	0	62.5
Cc1cc(C)nc(NN2C(=O)/C(=C/c3ccc(O)cc3)SC2=S)n1	57.8	0	93.8	92.4	-	0	68.3	71.4	0	0	83.0
CCC1=NN2C(=N)/C(=C\c3ccc(SCc4ccco4)o3)C(=O)N=C2S1	48.1	0	0	78.0	80.3	0	28.9	43.2	0	16.2	17.2	Rpn11 confirm=0;MMP-2 counter-1=0;Thrombin FP=0
NS(=O)(=O)c1ccc(-c2ccc(/C=C3\SC(=S)N(C4CCS(=O)(=O)C4)C3=O)o2)cc1 (stereo not given)	109.2	0	0	69.7	-	0	153.6	142.4	87.1	-46.1	0
O=C(NC1CCCCC1)c1nc(C2CCNCC2)oc1-c1ccccc1	-	-	0	0	0	0	-	-	-	-	-
O=C(O)c1cccc(-c2ccc(/C=c3/sc4nc5ccccc5n4c3=O)o2)c1	97.0	0	38.3	128.9	-	0	117.5	121.3	0	19.0	78.4
COc1ccc(/C=C/C(=O)NCc2cccnc2)cc1	0	0	0	0	0	0	-	-	-	-	-
C=CCNC(=O)c1cc(-c2ccccc2)sc1N	-	-	0	0	-	0	-	-	-	-	-
CCOc1cc(/C=C2/SC(=S)N(Cc3ccccc3)C2=O)ccc1O	26.0	0	37.6	42.4	-	0	38.2	47.7	59.2	0	84.7
